Experimental data taken from ChEMBL document CHEMBL2331102 (Bioorg Med Chem, 2013).
In brackets after ≈: the same amount, converted by molar mass.

How the values were obtained:
Trypanosoma cruzi = assay: Antitrypanosomal activity against Trypanosoma cruzi Tulahuen TcVI extracellular trypomastigotes forms transfected with beta-galactosidase gene infected in rat L6 cells assessed as inhibition of parasite growth after 4 days; format: functional, organism-based; conditions: L6, 96 h
Method in brief: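 L6 rat skeletal myoblasts were infected with extracellular trypomastigotes of β-galactosidase-transfected T. cruzi Tulahuen TcVI. After 48 h to establish infection, compound was added and incubation continued 4 days, exposing trypomastigote and intracellular amastigote forms.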

[1] = Selectivity index, ratio of IC50 for rat L6 cells to IC50 for Trypanosoma cruzi Tulahuen TcVI extracellular trypomastigotes forms; format: toxicity, cell-based; conditions: read-out: Ratio IC50
Method in brief: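 Ratio of the L6 myoblast cytotoxicity IC50 to the IC50 against β-galactosidase-expressing T. cruzi Tulahuen TcVI.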

L6 = assay: Cytotoxicity against rat L6 cells after 72 hrs by Alamar Blue assay; format: cell-based; conditions: L6, 72 h
Method in brief: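 Counter-screen for cytotoxicity in uninfected L6 rat skeletal muscle myoblasts, with IC50 recorded in µM.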

[2] = Kinetic solubility of the compound at pH 6.5 phosphate buffer by nephelometric analysis; format: physicochemical; conditions: read-out: Kinetic_solubility
Method in brief: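 Kinetic solubility in phosphate buffer at pH 6.5, determined by nephelometry and reported in µg/mL.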

CYP3A4/5 = CYP3A4/5 (Homo sapiens, UniProt P08684+P20815); assay: Inhibition of CYP3A4/5 in human liver microsomes assessed as reduction in testosterone-beta-hydroxylation; format: ADME, Microsome; conditions: probe testosterone
Method in brief: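 CYP3A4 inhibition measured as inhibition of testosterone β-hydroxylation, reported as IC50 (µM).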

Row | SMILES | IC50 (Trypanosoma cruzi) | selectivity ratio [1] | IC50 (L6) | solubility kinetic [2] | IC50 (CYP3A4/5)
1 | O=C(Nc1ccccc1)N1CCN(C(c2cccnc2)c2ccc(Cl)cc2F)CC1 (centres undefined) | 6 nM | > 100 |  |  | 
2 | O=S(=O)(c1ccc(Cl)cc1)N1CCN(C(c2ccc(Cl)cc2)c2cccnc2)CC1 (centres undefined) | 24 nM | > 100 |  |  | 
3 | CC(C)S(=O)(=O)N1CCN(C(c2ccc(Cl)cc2)c2cccnc2)CC1 (centres undefined) | 28 nM | > 100 | > 100000 nM | 12.5 µg/mL (≈ 31.7 µM) | 810 nM
4 | O=C(Cn1ccnc1[N+](=O)[O-])NCc1ccccc1 [BENZNIDAZOLE] | 1150 nM |  | > 100000 nM |  | 
5 | CS(=O)(=O)N1CCN(C(c2ccc(Cl)cc2)c2cncnc2)CC1 (centres undefined) | 880 nM | > 100 | > 100000 nM |  | 
6 | O=C(Nc1ccc(Cl)cc1)N1CCN(C(c2ccc(Cl)cc2)c2cncnc2)CC1 (centres undefined) | 22 nM | > 100 |  |  | 
7 | Cc1noc(N2CCN(C(c3cccnc3)c3ccc(C(F)(F)F)cc3F)CC2)n1 (centres undefined) | 17 nM | > 100 |  |  | 
8 | CC(C)(C)C(=O)N1CCN(C(c2ccc(C(F)(F)F)cc2)c2cccnc2)CC1 (centres undefined) | 30 nM | > 100 |  | 12.5 µg/mL (≈ 30.8 µM) | 2300 nM
9 | CC(=O)N1CCN(C(c2ccc(Cl)cc2)c2cccnc2)CC1 (centres undefined) | 240 nM | > 100 | > 100000 nM | > 100 µg/mL | 7400 nM
10 | O=S(=O)(c1ccccc1)N1CCN(C(c2cccnc2)c2ccc(Cl)cc2F)CC1 (centres undefined) | 8 nM | > 100 | 42000 nM | < 1.6 µg/mL | 600 nM
11 | O=C(Nc1ccccc1)N1CCN(C(c2ccc(Cl)cc2)c2cccnc2)CC1 (centres undefined) | 9 nM | > 100 |  |  | 
12 | CC(C)c1ccc(NC(=O)N2CCN(C(c3cncnc3)c3ccc(Cl)cc3F)CC2)cc1 (centres undefined) | 7 nM | > 100 |  |  | 
13 | CS(=O)(=O)N1CCN(C(c2cccnc2)c2ccc(C(F)(F)F)cc2F)CC1 (centres undefined) | 28 nM | > 100 |  | 25 µg/mL (≈ 59.9 µM) | 1000 nM
14 | CC(C)(C)OC(=O)N1CCN(C(c2cccnc2)c2ccc(Cl)cc2F)CC1 (centres undefined) | 20 nM | > 100 |  | 3.1 µg/mL (≈ 7.64 µM) | 1900 nM
15 | O=C(Oc1ccccc1)N1CCN(C(c2cccnc2)c2ccc(Cl)cc2F)CC1 (centres undefined) | 5 nM | > 100 |  |  | 
16 | O=C(c1ccccc1)N1CCN(C(c2ccc(Cl)cc2)c2cccnc2)CC1 (centres undefined) | 68 nM | > 100 |  |  | 
17 | CC(C)(C)C(=O)N1CCN(C(c2cccnc2)c2ccc(C(F)(F)F)cc2F)CC1 (centres undefined) | 24 nM | > 100 |  | 12.5 µg/mL (≈ 29.5 µM) | 3900 nM
18 | CS(=O)(=O)N1CCN(C(c2cncnc2)c2ccc(C(F)(F)F)cc2F)CC1 (centres undefined) | 25 nM | > 100 | > 100000 nM | 25 µg/mL (≈ 59.7 µM) | 5600 nM
19 | CN(C)C(=O)N1CCN(C(c2ccc(Cl)cc2)c2cccnc2)CC1 (centres undefined) | 120 nM | > 100 | > 100000 nM |  | 
20 | O=C(Oc1ccccc1)N1CCN(C(c2ccc(Cl)cc2)c2cccnc2)CC1 (centres undefined) | 8 nM | > 100 |  |  | 
21 | Clc1ccc(C(c2cccnc2)N2CCN(c3ccccc3)CC2)cc1 (centres undefined) | 34 nM | > 100 |  |  | 
22 | N#Cc1ccc(C(c2cccnc2)N2CCN(C(=O)C3CC3)CC2)cc1 (centres undefined) | 281 nM | > 100 | > 100000 nM |  | 
23 | Fc1cc(Cl)ccc1C(c1cncnc1)N1CCN(c2ccccc2)CC1 (centres undefined) | 78 nM | > 100 |  |  | 
24 | CS(=O)(=O)N1CCN(C(c2ccc(C#N)cc2)c2cccnc2)CC1 (centres undefined) | 365 nM | > 100 | > 100000 nM |  | 
25 | CC(C)(C)C(=O)N1CCN(C(c2ccc(C#N)cc2)c2cccnc2)CC1 (centres undefined) | 254 nM | > 100 | > 100000 nM |  | 

Row | SMILES | IC50 (Trypanosoma cruzi) | selectivity ratio [1] | IC50 (L6) | solubility kinetic [2] | IC50 (CYP3A4/5)
26 | O=S(=O)(C1CCCCC1)N1CCN(C(c2ccc(Cl)cc2)c2cccnc2)CC1 (centres undefined) | 10 nM | > 100 |  |  | 
27 | COc1ccccc1N1CCN(C(c2ccc(OC(C)C)cc2)c2cccnc2)CC1 (centres undefined) | 28 nM | > 100 |  |  | 
28 | N#Cc1ccc(C(c2cccnc2)N2CCN(c3nccs3)CC2)cc1 (centres undefined) | 50 nM | > 100 | > 100000 nM |  | 
29 | CC(C)Oc1ccc(C(c2cccnc2)N2CCN(C(=O)C(C)C)CC2)cc1 (centres undefined) | 35 nM | > 100 | > 100000 nM |  | 
30 | CC(C)(C)OC(=O)N1CCN(C(c2ccc(C(F)(F)F)cc2)c2cccnc2)CC1 (centres undefined) | 17 nM | > 100 |  |  | 
31 | CC(C)(C)C(=O)N1CCN(C(c2cccnc2)c2ccc(Cl)cc2F)CC1 (centres undefined) | 19 nM | > 100 |  | 12.5 µg/mL (≈ 32.1 µM) | 1000 nM
32 | COc1ccccc1N1CCN(C(c2ccc(Cl)cc2)c2cccnc2)CC1 (centres undefined) | 20 nM | > 100 |  |  | 
33 | O=S(=O)(c1ccccc1)N1CCN(C(c2ccc(Cl)cc2)c2cccnc2)CC1 (centres undefined) | 9 nM | > 100 |  | < 1.6 µg/mL | 1900 nM
34 | Cc1csc(C(=O)N2CCN(C(c3ccc(C#N)cc3)c3cccnc3)CC2)n1 (centres undefined) | 513 nM | > 100 | > 100000 nM |  | 
35 | N#Cc1ccc(C(c2cccnc2)N2CCN(C(=O)NC3CC3)CC2)cc1 (centres undefined) | > 1000 nM | > 100 | > 100000 nM |  | 
36 | CC(C)(C)OC(=O)N1CCN(C(c2cncnc2)c2ccc(Cl)cc2F)CC1 (centres undefined) | 24 nM | > 100 |  | 12.5 µg/mL (≈ 30.7 µM) | 2900 nM
37 | CS(=O)(=O)N1CCN(C(c2ccc(C(F)(F)F)cc2)c2cccnc2)CC1 (centres undefined) | 77 nM | > 100 | > 100000 nM |  | 
38 | Fc1cc(Cl)ccc1C(c1cccnc1)N1CCN(c2ncccn2)CC1 (centres undefined) | 26 nM | > 100 |  |  | 
39 | COc1ccccc1N1CCN(C(c2cncnc2)c2ccc(Cl)cc2F)CC1 (centres undefined) | 65 nM | > 100 |  |  | 
40 | O=C(C1CCCCC1)N1CCN(C(c2cccnc2)c2ccc(Cl)cc2F)CC1 (centres undefined) | 28 nM | > 100 |  | 6.3 µg/mL (≈ 15.1 µM) | 3900 nM
41 | Fc1cc(Cl)ccc1C(c1cccnc1)N1CCN(c2ccccc2)CC1 (centres undefined) | 18 nM | > 100 |  |  | 
42 | O=C(C1CC1)N1CCN(C(c2cncnc2)c2ccc(Cl)cc2F)CC1 (centres undefined) | 171 nM | > 100 | > 100000 nM |  | 
43 | O=C(NC1CC1)N1CCN(C(c2ccc(C(F)(F)F)cc2)c2cccnc2)CC1 (centres undefined) | > 1000 nM | > 100 | > 100000 nM |  | 
44 | O=C(Nc1ccc(Cl)cc1)N1CCN(C(c2cncnc2)c2ccc(Cl)cc2F)CC1 (centres undefined) | 10 nM | > 100 |  | 3.1 µg/mL (≈ 6.73 µM) | 300 nM
45 | CC(C)c1ccc(S(=O)(=O)N2CCN(C(c3ccc(Cl)cc3)c3cccnc3)CC2)cc1 (centres undefined) | 12 nM | > 100 |  |  | 
46 | CC(C)c1ccc(S(=O)(=O)N2CCN(C(c3cncnc3)c3ccc(Cl)cc3F)CC2)cc1 (centres undefined) | 18 nM | > 100 | > 100000 nM |  | 
47 | COc1ccccc1N1CCN(C(c2ccc(C(F)(F)F)cc2)c2cnccn2)CC1 (centres undefined) | 240 nM | > 100 |  | 3.1 µg/mL (≈ 7.24 µM) | 25000 nM
48 | O=C(c1ccccc1)N1CCN(C(c2cccnc2)c2ccc(Cl)cc2F)CC1 (centres undefined) | 70 nM | > 100 |  |  | 
49 | CS(=O)(=O)N1CCN(C(c2ccc(C(F)(F)F)cc2)c2cncnc2)CC1 (centres undefined) | 769 nM | > 100 | > 100000 nM |  | 
